Shown are actives, neighbours in structure and some others; about 3% of the full set was active somewhere.
beta cell repl: induces beta-cell replication in MIN6 cells; MIN6 cells proliferation, ATPlite luminescence, 48 h; cells starved in 0.2% serum; 100% = growth in 10% serum; proliferation, % at 10 µM; 330,000 compounds, 0.29% hits; AID 2380;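 active means compounds whose signal lies at least 3.5 SD above the mean of all wells on their plate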
UBC13 polyUb: inhibitors of human UBC13 polyubiquitin chain formation; TR-FRET; 330,000 compounds, 0.47% hits; P61088; inhibition, % at 20 µM; in the data active means inhibition above about 45%, passing the limit was not always enough
hiPSC survival: increases survival of single human iPS cells. 360,000 compounds, 0.044% hits. survival enhancement, % at 20 µM. hiPSC single-cell survival, ATPlite luminescence; 100% = ROCK inhibitor wells, 0% = DMSO; in the data active means survival enhancement above about 18%;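 further: cells exposed to compounds for 16 hours before the ATP read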
Apaf-1 inh: human Apaf-1 inhibition; inhibition, % at 20 µM; reconstituted apoptosome caspase-3 activity, DEVD-Rh110 fluorescence; 330,000 compounds, 0.71% hits; active means inhibition of at least 40% at 20 µM
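System – cell-free apoptosome with Apaf-1, procaspase-3 and caspase-9 · Buffer or medium – pH 7.5 Hepes buffer with CHAPS, BSA, DTT · Also added – cytochrome c with DEVD-Rh110 · Times – 30 min compound preincubation, 50 min activation, room temperature · Technique – Rh110 fluorescence intensity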
Granule exo inh: lytic granule exocytosis inhibition; TALL-104 LAMP-1 surface exposure, flow cytometry; cells stimulated with thapsigargin and PMA; inhibition, % at 10 µM; AID 651702; 360,000 compounds, 0.66% hits;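 active means inhibition above about 55%, limit read from the data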
MPTP block: inhibitors of mitochondrial permeability transition pore | isolated mouse mitochondria, Ca2+ swelling absorbance, 30 min | inhibition, % at 10 µM | 360,000 compounds, 1.4% hits;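 active means inhibition of 50% or more, scaled per plate between neutral and stimulator controls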
Rh123 counter: Rhodamine 123 counter-screen of mitochondrial pore hits; shares compounds with MPTP block; isolated mitochondria, membrane potential, Rhodamine 123 fluorescence; inhibition, % at 10 µM; 5,000 compounds, 78% hits; AID 624504; in the data active means inhibition above about 22%
MPTP swell DR: dose response confirmation of mitochondrial permeability transition pore inhibitors; IC50, µM; shares compounds with MPTP block; 780 compounds, 58% hits; AID 651561; isolated mitochondria swelling, absorbance; in the data active means IC50 below about 20 µM
MPTP counter DR: active in counter-screen for permeability transition pore inhibitors | shares compounds with MPTP block | AID 651564 | isolated mitochondria counterscreen, fluorescence read-out | 780 compounds, 49% hits | IC50, µM; in the data active means IC50 below about 80 µM
Large screens that a line does not name were inactive (follow-up assays come after a bar, where shown).

COc1ccc(CCNC(=O)CNCCc2ccc(F)cc2)cc1	none
Cn1nc(CC(=O)Nc2ccc3c(c2)CCC3)c2ccccc2c1=O	MPTP block 94.8 | Rh123 counter 78.1
CCC(c1nc2ccccc2[nH]1)n1c(-c2ccnc(Cl)c2)nc2ccccc21 (stereo not drawn)	none (no result: beta cell repl, UBC13 polyUb, hiPSC survival, Apaf-1 inh)
CN(c1ccccc1)S(=O)(=O)c1ccc(NC(=O)c2ccc(F)cc2)cc1	MPTP block 58.3 | Rh123 counter 60.6
COc1ccc(NC(=S)NC(NC(C)=O)C(Cl)(Cl)Cl)c([N+](=O)[O-])c1 (stereo not drawn)	none
CCOC(=O)c1sc(NC(=O)c2ccncc2)c(C#N)c1C	MPTP block 96.8 | Rh123 counter 86.6
O=C1c2ccc(Br)cc2C(=O)N1c1ccc(Cc2ccncc2)cc1	MPTP block 102.5 (no result: beta cell repl, UBC13 polyUb, Apaf-1 inh) | Rh123 counter 92.2
O=C(NCc1ccccc1)c1sc(=S)n2c1[nH]c(=O)c1ccccc12	MPTP block 85.8 | Rh123 counter 88.6
CC1(C)CC(NC(=O)c2ccc(Cl)c(S(=O)(=O)N(Cc3ccccc3)c3ccccc3)c2)CC(C)(C)N1	MPTP block 96.6 | Rh123 counter inactive
CC1(c2ccccc2Cl)NC(=O)N(CC(=O)Nc2ccc(N3CCCCC3)cc2)C1=O (stereo not drawn)	none
O=C(NNC(=S)Nc1cccc(C(F)(F)F)c1)c1cccc(Cl)c1	MPTP block 93.5 | Rh123 counter 86.1
COc1ccc(S(=O)(=O)N2CCC[C@@H]2C(=O)N2CCC[C@H]2C(=O)NCc2ccncc2)cc1C	none (no result: beta cell repl, UBC13 polyUb, Apaf-1 inh)
CCCCOc1ccccc1C(=O)N(Cc1ccc(C)o1)C1CCS(=O)(=O)C1 (stereo not drawn)	none
Cc1ccc(-c2noc(C3CCN(S(=O)(=O)c4ccc5c(c4)OCCO5)CC3)n2)o1	MPTP block 52.4 | Rh123 counter 63.8
COc1cc(C2NC(=O)c3ccccc3O2)cc(OC)c1OC (stereo not drawn)	none
OCc1c[nH]c(=S)n1CCOc1cccc(C(F)(F)F)c1	none
O=C(Nc1cccc([N+](=O)[O-])c1)Nc1ccc2c(c1)OCCO2	MPTP block 62 | Rh123 counter 91
CCN(CC(=O)NCc1ccc(Cl)cc1)C(=O)c1cc(OC)cc(OC)c1	none
O=C(Nc1cccc([N+](=O)[O-])c1)Nc1cccc([N+](=O)[O-])c1	MPTP block 91 | Rh123 counter 78
Cc1ccc(C2C(/C=C3/SC(=S)NC3=O)=C(c3cccs3)Oc3ccccc32)cc1 (stereo not drawn)	MPTP block 98.8 | Rh123 counter 48.1
CCCCCCSc1cc(-c2nc3cc(C)ccn3c2NCCCC)ccc1OC	none
COC(=O)CCC(=O)OC1(C)C(=O)C2=COC(c3ccc(OC)cc3)=CC2=C(Br)C1=O (stereo not drawn)	none (no result: hiPSC survival, Granule exo inh, MPTP block)
O=C1NC(=S)SC1=Cc1ccccc1Cl	MPTP block 89.5 (no result: beta cell repl, UBC13 polyUb, Apaf-1 inh) | Rh123 counter 91.4
O=C1COc2ccc(C(=O)COC(=O)c3ccc(F)cc3Cl)cc2N1	none
CC(C)Nc1nc2nonc2nc1Nc1ccccc1	MPTP block 91.3 | Rh123 counter 80.6
Cc1cc(C)nc(Nc2nc(C(N)Cc3ccc(Cl)cc3)cs2)n1 (stereo not drawn)	none (no result: beta cell repl, UBC13 polyUb, Apaf-1 inh)
Cc1ccc2c(c1)C(=C(C#N)C#N)C(=O)N2CCN1CCOCC1	none
CC1Oc2ccccc2C=C1/C=N/NC(=O)c1ccccc1O (stereo not drawn)	MPTP block 89.8 | Rh123 counter 72.0

Assay outcomes as filed in PubChem BioAssay.
